Laboratory results from ChEMBL document CHEMBL2010705, “Design and synthesis of 4-alkynyl pyrazoles as inhibitors of PDE4: a practical access via Pd/C-Cu catalysis” (Bioorg Med Chem Lett, 2012).
The source made the active and inactive calls. The calls are words filed in the database; no cut-off is given here.

Columns and labels:
[1] = biological target: 3',5'-cyclic-AMP phosphodiesterase 4B (Homo sapiens) (UniProt Q07343); assay: Inhibition of PDE4B expressed in Sf9 cells using cAMP as substrate at 30 uM preincubated for 15 mins prior substrate addition measured after 1 hr by luminescence-based spectrophotometry
In short: (§1)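 10 ng PDE4B enzyme (isolated from Sf9 cells) was preincubated 15 min with compound or DMSO vehicle, then incubated 1 h with 5 µM cAMP using a PDElight HTS cAMP phosphodiesterase kit. The reaction was stopped, then developed with detection reagent for 10 min in the dark. Luminescence (RLU) was read, and % inhibition was calculated as (RLU vehicle − RLU inhibitor)/RLU vehicle × 100.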

[2] = biological target: 3',5'-cyclic-AMP phosphodiesterase 4B (Homo sapiens) (UniProt Q07343); assay: Inhibition of PDE4B expressed in Sf9 cells using cAMP as substrate preincubated for 15 mins prior substrate addition measured after 1 hr by luminescence-based spectrophotometry; in short: as §1
[3] = biological target: 3',5'-cyclic-AMP phosphodiesterase 4D (Homo sapiens) (UniProt Q08499); assay: Inhibition of PDE4D2 using cAMP as substrate at 30 uM preincubated for 15 mins prior substrate addition measured after 1 hr by luminescence-based spectrophotometry
[4] = Ratio of inhibition of PDE4B over inhibition of PDE4D2

3',5'-cyclic-AMP phosphodiesterase 4D (Homo sapiens), sequence (Q08499 whole entry): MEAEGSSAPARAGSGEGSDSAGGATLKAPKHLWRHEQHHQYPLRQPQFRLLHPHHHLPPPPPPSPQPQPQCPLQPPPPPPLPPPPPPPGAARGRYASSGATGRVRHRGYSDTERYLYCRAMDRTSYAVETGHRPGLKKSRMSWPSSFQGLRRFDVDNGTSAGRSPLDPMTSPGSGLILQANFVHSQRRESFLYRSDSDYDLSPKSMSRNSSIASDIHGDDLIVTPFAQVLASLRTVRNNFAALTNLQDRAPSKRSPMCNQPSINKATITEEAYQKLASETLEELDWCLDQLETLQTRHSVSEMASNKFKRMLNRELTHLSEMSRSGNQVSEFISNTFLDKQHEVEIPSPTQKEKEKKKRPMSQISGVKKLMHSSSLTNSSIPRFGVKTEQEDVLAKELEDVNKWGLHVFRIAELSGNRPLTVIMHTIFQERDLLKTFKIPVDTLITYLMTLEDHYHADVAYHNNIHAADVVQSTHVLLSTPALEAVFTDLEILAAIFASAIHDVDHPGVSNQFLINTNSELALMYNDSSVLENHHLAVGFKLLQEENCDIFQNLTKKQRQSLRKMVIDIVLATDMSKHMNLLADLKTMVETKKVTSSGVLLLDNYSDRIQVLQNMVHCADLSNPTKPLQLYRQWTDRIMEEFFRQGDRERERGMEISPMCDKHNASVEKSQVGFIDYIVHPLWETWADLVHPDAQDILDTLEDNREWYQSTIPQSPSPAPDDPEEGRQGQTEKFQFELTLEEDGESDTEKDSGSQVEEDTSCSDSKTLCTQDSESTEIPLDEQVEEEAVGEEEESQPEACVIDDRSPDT
3',5'-cyclic-AMP phosphodiesterase 4B (Homo sapiens), sequence (Q07343 whole entry): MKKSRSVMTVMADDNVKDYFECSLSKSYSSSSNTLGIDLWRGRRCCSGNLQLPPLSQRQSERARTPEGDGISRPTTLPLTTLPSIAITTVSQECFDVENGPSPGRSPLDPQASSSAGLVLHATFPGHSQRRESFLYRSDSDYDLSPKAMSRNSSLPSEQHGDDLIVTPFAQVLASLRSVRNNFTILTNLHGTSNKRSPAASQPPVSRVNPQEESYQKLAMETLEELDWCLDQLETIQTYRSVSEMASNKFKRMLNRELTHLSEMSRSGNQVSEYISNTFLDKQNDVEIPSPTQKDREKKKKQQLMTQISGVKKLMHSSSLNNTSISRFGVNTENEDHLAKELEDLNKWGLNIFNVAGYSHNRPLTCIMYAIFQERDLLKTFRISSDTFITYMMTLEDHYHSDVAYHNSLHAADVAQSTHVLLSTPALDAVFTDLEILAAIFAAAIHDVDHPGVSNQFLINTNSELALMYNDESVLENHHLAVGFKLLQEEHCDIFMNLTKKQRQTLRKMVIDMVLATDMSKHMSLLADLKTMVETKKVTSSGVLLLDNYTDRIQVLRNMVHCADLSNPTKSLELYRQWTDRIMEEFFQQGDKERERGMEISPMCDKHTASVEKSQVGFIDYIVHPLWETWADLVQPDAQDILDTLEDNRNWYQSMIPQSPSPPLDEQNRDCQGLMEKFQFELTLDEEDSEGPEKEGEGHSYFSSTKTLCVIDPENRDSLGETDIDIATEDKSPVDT

## CCOC(=O)c1n[nH]c(-c2cccc(Cl)c2)c1C#CC1(O)CCCCC1
[1]
  inhibition: 21.1%

## CCOC(=O)c1nn(C)c(-c2cccc(Cl)c2)c1C#CCCCC#N
[1]
  inhibition: 73.4%
[2]
  inhibition: Dose-dependent effect
[3]
  inhibition: 20%
[4]
  Ratio: 2

## CCOC(=O)c1nn(C)c(-c2cccc(Cl)c2)c1C#CCO
[1]
  inhibition: 69.1%

## CCOC(=O)c1n[nH]c(-c2cccc(Cl)c2)c1C#Cc1ccccc1
[1]
  inhibition: 70%
[3]
  inhibition: 20%
[4]
  Ratio: 2

## CCOC(=O)c1nn(C)c(-c2cccc(Cl)c2)c1C#CCCO
[1]
  inhibition: 59.2%

## CCOC(=O)c1n[nH]c(-c2cccc(Cl)c2)c1C#CC(C)(C)O
[1]
  inhibition: 70%
[3]
  inhibition: 20%
[4]
  Ratio: 2

## Cc1c(C#Cc2ccccc2)cnn1C
[2]
  inhibition: Active

## CCOC(=O)c1n[nH]c(-c2cccc(Cl)c2)c1C#CCCCC#N
[1]
  inhibition: 71.1%
[3]
  inhibition: 20%
[4]
  Ratio: 2

## CCOC(=O)c1n[nH]c(-c2cccc(Cl)c2)c1C#CCCO
[1]
  inhibition: 65.1%

## CCOC(=O)c1n[nH]c(-c2cccc(Cl)c2)c1C#CCO
[1]
  inhibition: 68.1%

## CCOC(=O)c1nn(C)c(-c2cccc(Cl)c2)c1C#CC(C)(C)O
[1]
  inhibition: 67.3%

## Cc1nn(C)c(C)c1C#Cc1ccccc1
[2]
  inhibition: Active
